“Also recorded” adds a separate entry of the source.
What was measured:
HIF-1 = test: Dual luciferase-reporter assay; type: cell-based, human; settings: HEK-293T, 24 h; for IC50: Homo sapiens
In short: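 HEK-293T seeded at 5 × 10^3 cells/well, attached 24 h, then transiently co-transfected with a firefly reporter carrying five HRE copies from the human VEGF promoter and a Renilla plasmid (pRL-SV40). Cells were then exposed to serially diluted test compound under 1% O2 for 24 h. Dual-Glo firefly read, then Stop & Glo Renilla read (10 min each). Firefly normalized to Renilla; three independent experiments.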

HIF-1α [1] = settings: 4T1 cells, hypoxic conditions, concentrations between 10 and 100 nM; cited from earlier work
HIF-1β = test: Western blot of HIF-1β expression in HEK-293T cells under hypoxia; type: cell-based, human; settings: 1 μM, 24 h
In short: (§1)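 HEK-293T cells were held under hypoxia (1% O2) for 24 h with or without test compound at 1 μM, with a normoxic comparison. Total protein lysates were resolved by SDS-PAGE and transferred to nitrocellulose. Membranes were blocked 30 min at room temperature in 5% skim milk/TBS-0.1% Tween-20, then given primary antibody overnight at 4 °C and HRP secondary 1 h at room temperature. Detection was chemiluminescent, with β-actin as internal control.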

HIF-1α [2] = test: Western blot of HIF-1α expression in HEK-293T cells under hypoxia; type: cell-based, human; settings: 1 μM, hypoxia (1% O2), 24 h
In short: as §1

VEGF secretion = settings: cited from earlier work
[3] = test system: cyclin-dependent kinase 6 (Cdk6); test: Western blot of Cdk6; type: cell-based, human; settings: 1 μM, hypoxic conditions, 24 h
In short: as §1

VEGF mRNA = test: Real-time PCR of VEGF mRNA under hypoxia; type: cell-based, human; settings: 1 μM, hypoxic conditions, 24 h, normalized against β-actin
In short: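 Cells were given test compound at 1 μM under hypoxic conditions for 24 h, with normoxic and hypoxic controls. Total RNA was extracted with TRIzol and cDNA made with MMLV reverse transcriptase. SYBR Green real-time PCR used 10-fold diluted cDNA and gene-specific primers: 2 min 50 °C, 10 min 95 °C, then 40 cycles of 15 s 95 °C and 1 min 60 °C. Mean CT values were normalized to β-actin; triplicate runs, averaged.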

SMILES	IC50 (HIF-1)	regulation of HIF-1β (HIF-1β)	expression level of HIF-1α (HIF-1α [2])	protein level of Cdk6 [3]	other results
COc1ccc([C@@H](O)[C@@H](C)Oc2ccc([C@H]3O[C@H](c4ccc(O[C@H](C)[C@H](O)c5ccc(OC)c(OC)c5)c(OC)c4)[C@H](C)[C@H]3C)cc2OC)cc1OC [compound 1, manassantin A, reference compound]	0.011 ± 0.003 µM	did not regulate	inhibit the expression		hypoxia-induced HIF-1α expression (HIF-1α [1]): significantly inhibited; HIF-1 regulated VEGF secretion (VEGF secretion): dramatically reduced
COc1ccc(C(=O)COc2cc(C(=O)[C@@H](C)Oc3ccc([C@H]4O[C@H](c5ccc(O[C@H](C)C(=O)c6ccc(OC)c(OCC(=O)c7ccc(OC)c(OC)c7)c6)c(OC)c5)[C@H](C)[C@H]4C)cc3OC)ccc2OC)cc1OC [MA02]	> 10000 µM				HIF-1 inhibitory activity in luciferase assay (in words) (HIF-1; hypoxia (1% O2)): almost inactive
COc1ccc(C(=O)[C@@H](C)Oc2ccc([C@H]3O[C@H](c4ccc(O[C@H](C)C(=O)c5ccc(C6(C(F)(F)F)N=N6)cc5)c(OC)c4)[C@H](C)[C@H]3C)cc2OC)cc1OCCOCCOCCNC(=O)CCCC[C@@H]1SC[C@@H]2NC(=O)N[C@@H]21 [MA14]	2.32 µM				
COc1ccc([C@@H](O)[C@@H](C)Oc2ccc([C@H]3O[C@H](c4ccc(OC)c(OC)c4)[C@H](C)[C@H]3C)cc2OC)cc1OC [MA04, 4-O-methylsaucerneol]		did not regulate	significantly down-regulated; also recorded: inhibit the expression	decreased	VEGF mRNA levels (VEGF mRNA): significantly reduced
COc1ccc(C(=O)COc2ccc([C@H]3O[C@H](c4ccc(OCC(=O)c5ccc(OC)c(OC)c5)c(OC)c4)[C@H](C)[C@H]3C)cc2OC)cc1OC [MA07]		did not regulate	significantly down-regulated; also recorded: inhibit the expression	decreased	
COc1cc([C@H]2O[C@H](c3ccc(O[C@H](C)C(=O)c4ccccc4)c(OC)c3)[C@H](C)[C@H]2C)ccc1O[C@H](C)C(=O)c1ccccc1 [MA11]		did not regulate	significantly down-regulated; also recorded: inhibit the expression	decreased	
C#CCOc1cc(C(=O)[C@@H](C)Oc2ccc([C@H]3O[C@H](c4ccc(O[C@H](C)C(=O)c5ccc(C6(C(F)(F)F)N=N6)cc5)c(OC)c4)[C@H](C)[C@H]3C)cc2OC)ccc1OC [MA13]	0.73 µM				

Reference: PMC4765894 (Journal of Medicinal Chemistry, 2015)
